Test results taken from ChEMBL document CHEMBL3046177, “Plant growth inhibitory activity of p-hydroxyacetophenones and tremetones from Chilean endemic Baccharis species and some analogous: a comparative study” (J Agric Food Chem, 2002).
Activity calls are given as the source filed them. The calls are words filed in the database; no cut-off is given here.

Tests used:
[1] = tested on: Physalis ixocarpa; experiment: Phytotoxicity against Physalis ixocarpa assessed as inhibition of seed germination after 48 hr; type: functional
In short: (§1)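 Seeds of uniform size on Whatman No.1 filter paper in 85 mm Petri dishes, wetted with 8 or 10 mL deionized water or test solution (MeOH < 1%); controls got matching water/methanol. Sealed, incubated at 28 °C in the dark, scored at 48 h intervals; germination = 1 mm radicle extrusion. Three replicates.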

[2] = tested on: Trifolium pratense; experiment: Phytotoxicity against Trifolium pratense (red clover) assessed as inhibition of seed respiration during germination after 24 hr; type: functional, organism-based
In short: (§2)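 Oxygen uptake of germinating seeds measured polarographically with a Clark-type electrode at 25 °C in a nonilluminated cell over 5 and 10 min, at several compound concentrations. Expressed as percent of control (100%). Three experiments; RI50 from Probit analysis.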

[3] = tested on: Lactuca sativa; experiment: Phytotoxicity against Lactuca sativa (lettuce) assessed as inhibition of seed respiration during germination after 24 hr; type: functional, organism-based; in short: as §2
[4] = tested on: Lolium multiflorum; experiment: Increase of seed respiration during germination in Lolium multiflorum (Italian ryegrass)at 30 uM; type: functional, organism-based; in short: as §2
[5] = tested on: Physalis ixocarpa; experiment: Increase of shoot development during seeding stage in Physalis ixocarpa up to 50 uM after 120 hr; type: functional, organism-based
In short: (§3)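 Petri-dish seedling assay on filter paper wetted with test solution (MeOH < 1%), 28 °C in the dark. Coleoptile/hypocotyl and root lengths of all germinated seeds measured after 120 h, then plants dried to constant weight at 40 °C. Three replicates; 50% inhibitory concentrations by Probit analysis of percent inhibition versus concentration.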

[6] = tested on: Lolium multiflorum; experiment: Phytotoxicity against Lolium multiflorum (Italian ryegrass) assessed as inhibition of seed respiration during germination at 300 to 500 uM after 24 hr; type: functional, organism-based; in short: as §2
[7] = tested on: Trifolium pratense; experiment: Increase of shoot development during seeding stage in Trifolium pratense (red clover) at 200 uM after 120 hr; type: functional, organism-based; in short: as §3
[8] = tested on: Physalis ixocarpa; experiment: Phytotoxicity against Physalis ixocarpa assessed as inhibition of shoot development during seeding stage after 120 hr; type: functional, organism-based; in short: as §3
[9] = tested on: Lolium multiflorum; experiment: Phytotoxicity against Lolium multiflorum (Italian ryegrass) assessed as inhibition of shoot development during seeding stage after 120 hr; type: functional, organism-based; in short: as §3
[10] = tested on: Lolium multiflorum (ryegrass); experiment: Phytotoxicity against Lolium multiflorum (ryegrass) assessed as inhibition of seed germination at 500 uM after 48 hr
[11] = tested on: Lolium multiflorum; experiment: Phytotoxicity against Lolium multiflorum (Italian ryegrass) assessed as inhibition of root development during seeding stage after 120 hr; type: functional, organism-based; in short: as §3
[12] = tested on: Lolium multiflorum; experiment: Phytotoxicity against Lolium multiflorum (Italian ryegrass) assessed as inhibition of seed germination at 500 uM after 48 hr; type: functional; in short: as §1
[13] = tested on: Physalis ixocarpa; experiment: Phytotoxicity against Physalis ixocarpa assessed as inhibition of root development during seeding stage after 120 hr; type: functional, organism-based; in short: as §3
[14] = tested on: Lolium multiflorum; experiment: Phytotoxicity against Lolium multiflorum (Italian ryegrass) assessed as inhibition of seed respiration during germination after 24 hr; type: functional, organism-based; in short: as §2
[15] = tested on: Trifolium pratense; experiment: Phytotoxicity against Trifolium pratense (red clover) assessed as inhibition of shoot development during seeding stage after 120 hr; type: functional, organism-based; in short: as §3
[16] = tested on: Lactuca sativa; experiment: Phytotoxicity against Lactuca sativa (lettuce) assessed as inhibition of shoot development during seeding stage after 120 hr; type: functional, organism-based; in short: as §3
[17] = tested on: Lolium multiflorum; experiment: Phytotoxicity against Lolium multiflorum (Italian ryegrass) assessed as inhibition of seed germination after 48 hr; type: functional; in short: as §1
[18] = tested on: Trifolium pratense; experiment: Phytotoxicity against Trifolium pratense (red clover) assessed as inhibition of root development during seeding stage after 120 hr; type: functional, organism-based; in short: as §3
[19] = tested on: Lactuca sativa; experiment: Phytotoxicity against Lactuca sativa (lettuce) assessed as inhibition of root development during seeding stage after 120 hr; type: functional, organism-based; in short: as §3
[20] = tested on: Trifolium pratense; experiment: Phytotoxicity against Trifolium pratense (red clover) assessed as inhibition of seed germination after 48 hr; type: functional; in short: as §1
[21] = tested on: Lactuca sativa; experiment: Phytotoxicity against Lactuca sativa (lettuce) assessed as inhibition of seed germination after 48 hr; type: functional; in short: as §1
[22] = tested on: Lactuca sativa; experiment: Increase of root development during seeding stage in Lactuca sativa (lettuce) at 50 to 300 uM after 120 hr; type: functional, organism-based; in short: as §3
[23] = tested on: Trifolium pratense; experiment: Increase of root development during seeding stage in Trifolium pratense (red clover) at 50 to 300 uM after 120 hr; type: functional, organism-based; in short: as §3
[24] = tested on: Physalis ixocarpa; experiment: Phytotoxicity against Physalis ixocarpa assessed as inhibition of seed respiration during germination after 24 hr; type: functional, organism-based; in short: as §2

Structure (SMILES) | GI50 [1] | I50 [2] | I50 [3] | Activity [4] | Activity [5] | Activity [6] | Activity [7] | inhibition at 500 µM [10] [%] | inhibition at 500 µM [12] [%] | I50 [14] | GI50 [17] | GI50 [20] | GI50 [21] | Activity [22] | Activity [23] | I50 [24] | further results
C=C(C)[C@H]1Cc2c(ccc(C(C)=O)c2OC(C)=O)O1 [4-ACETYL TREMETONE] | 55.2 µM | inactive | inactive | Active | Active | Active | Active | 30 | 30 | inactive | 79.9 µM | 40 µM | 85.5 µM | Active | Active | inactive | IC50 ([8]; read-out: I50): 65.5 µM; IC50 ([9]; read-out: I50): 87.5 µM; IC50 ([11]; read-out: I50): 82.1 µM; IC50 ([13]; read-out: I50): 70.1 µM; IC50 ([15]; read-out: I50): 45 µM; IC50 ([16]; read-out: I50): 89.5 µM; IC50 ([18]; read-out: I50): 45 µM; IC50 ([19]; read-out: I50): 87.5 µM
CC(=O)c1ccc(O[C@@H]2O[C@H](CO)[C@@H](O)[C@H](O)[C@H]2O)cc1 [PICEIN] | inactive | inactive | inactive | Active | Active | Active | Active | 30 | 30 | inactive | inactive | inactive | inactive | Active | Active | inactive | I50 [8]: inactive; I50 [9]: inactive; I50 [11]: inactive; I50 [13]: inactive; I50 [15]: inactive; I50 [16]: inactive; I50 [18]: inactive; I50 [19]: inactive
